# Published values pooled from the literature.
# Cell line: Vero
# Observed: cell growth or viability
SMILES,assay,conditions,CC50
CN(C)N1C(=O)c2ccccc2C1CB1OC(C)(C)C(C)(C)O1 (stereo not drawn),,,204 µM
Cc1cn([C@H]2C[C@H](N=[N+]=[N-])[C@@H](CO)O2)c(=O)[nH]c1=O,,,51 µM
N#Cc1c(-c2ccc(Cl)cc2)nc2n(c1=O)NC(c1ccccc1O)N2C(Cc1c[nH]c2ccccc12)C(=O)O (stereo not drawn),MTT,72 h,250 µg/mL
C[C@H]1COc2c(N3CCN(C)CC3)c(F)cc3c(=O)c(C(=O)O)cn1c23,MTT,72 h,> 100 µg/mL
C[C@@H]1[C@H](O)[C@@H](C)/C=C/C=C/C=C/C=C/C=C/C=C/C=C/[C@H](O[C@@H]2O[C@H](C)[C@@H](O)[C@H](N)[C@@H]2O)C[C@@H]2O[C@](O)(C[C@@H](O)C[C@@H](O)[C@H](O)CC[C@@H](O)C[C@@H](O)CC(=O)O[C@H]1C)C[C@H](O)[C@H]2C(=O)O,,,7.7 µM
COC(=O)N[C@H](C(=O)N1CCC[C@H]1c1nc(-c2ccc(-c3ccc(-c4c[nH]c([C@@H]5CCCN5C(=O)[C@@H](NC(=O)OC)C(C)C)n4)cc3)cc2)c[nH]1)C(C)C,,,26 µM
O=C(Nc1ccc(Cl)cc1)c1cc(Cl)ccc1O,MTT,72 h,20 µg/mL
COC(=O)N[C@H](C(=O)N1C[C@H](N=[N+]=[N-])C[C@H]1c1ncc(-c2ccc(-c3ccc(-c4cnc([C@@H]5C[C@@H](N=[N+]=[N-])CN5C(=O)[C@@H](NC(=O)OC)C(C)C)[nH]4)cc3)cc2)[nH]1)C(C)C,,,> 100 µM
O=C(Nc1ccc(F)c(Cl)c1)c1cc(Cl)ccc1O,MTT,72 h,< 5 µg/mL
Brc1ccc(NCc2ccc(Oc3ccccn3)cc2)cc1,MTT,72 h,> 300 µM
CCOC(=O)C1=C(C)N2NC(c3ccccc3O)N(C(Cc3c[nH]c4ccccc34)C(=O)O)C2=NC1c1ccc(Cl)cc1 (stereo not drawn),MTT,72 h,250 µg/mL
Cc1ccc(NCc2ccc(Oc3ccccn3)cc2)cc1,MTT,72 h,> 300 µM
O=C(Nc1ccc(Br)c(C(F)(F)F)c1)c1ccccc1O,MTT,72 h,< 5 µg/mL
Cc1cccc(NCc2ccc(Oc3ccccn3)cc2)c1,MTT,72 h,> 300 µM
CC1(c2ccccc2O)Nn2c(nc(-c3ccc(Cl)cc3)c(C#N)c2=O)N1C(Cc1c[nH]c2ccccc12)C(=O)O (stereo not drawn),MTT,72 h,500 µg/mL
Cc1ccccc1NCc1ccc(Oc2ccccn2)cc1,MTT,72 h,> 300 µM
O=C(Nc1cccc(C(F)(F)F)c1)c1cc(Cl)ccc1O,MTT,72 h,< 5 µg/mL
COc1cccc(NCc2ccc(Oc3ccccn3)cc2)c1,MTT,72 h,> 300 µM
CC(C(=O)O)N1c2nc(-c3ccc(Cl)cc3)c(C#N)c(=O)n2NC1c1ccccc1O (stereo not drawn),MTT,72 h,500 µg/mL
Clc1cccc(NCc2ccc(Oc3ccccn3)cc2)c1,MTT,72 h,> 300 µM
COc1ccc(CN2C(=O)c3ccccc3C2CB2OC(C)(C)C(C)(C)O2)cc1 (stereo not drawn),,,2.3 µM
